From ChEMBL document CHEMBL1143812, “A novel bis-tetrahydrofuranylurethane-containing nonpeptidic protease inhibitor (PI), GRL-98065, is potent against multiple-PI-resistant human immunodeficiency virus in vitro” (Antimicrob Agents Chemother, 2007)

Experiments:
[1] = system: Human immunodeficiency virus 1; experiment: Antiviral activity against HIV1 BaL R5 subtype B in phytohemagglutininin-activated PBMCs assessed as inhibition of p24 Gag protein expression by MTT assay; type: functional, organism-based
Summary of the method: (§1)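 PHA-activated PBMCs (10^6/ml) infected with 50 TCID50s of each isolate and cultured with or without drug in 10-fold serial dilutions. The read-out was supernatant p24 Gag by chemiluminescent enzyme immunoassay. Assays were run in duplicate or triplicate, with one donor per experiment and three donors in total.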

[2] = system: Human immunodeficiency virus 1; experiment: Antiviral activity against HIV1 LAI in MT2 cells assessed as inhibition of p24 Gag protein expression by MTT assay; type: functional, organism-based; conditions: Human immunodeficiency virus 1, LAI
Summary of the method: (§2)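 MT-2 cells (2 × 10^4/ml) were infected with 100 TCID50s of the HIV-1LAI, HIV-2EHO or HIV-2ROD strain. They were cultured with serial drug concentrations at 37°C for 7 days. MTT was then added for 4 h at 37°C, formazan was dissolved in acidified isopropanol with 4% Triton X-100, and optical density was read. EC50 is the mean of three independent experiments, each run in duplicate.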

[3] = system: Human immunodeficiency virus 1; experiment: Antiviral activity against HIV1 MDR/C X4 in phytohemagglutininin-activated PBMCs assessed as inhibition of p24 Gag protein expression by MTT assay; type: functional, organism-based
Summary of the method: as §1, with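 “immunoassay. […]” for “immunoassay.”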

[4] = Cytotoxicity against human MT2 cells assessed as inhibition of p24 Gag protein expression by MTT assay; type: cell-based
[5] = system: Human immunodeficiency virus 1; experiment: Antiviral activity against HIV1 92UG029 X4 subtype A in phytohemagglutininin-activated PBMCs assessed as inhibition of p24 Gag protein expression by MTT assay; type: functional, organism-based
Summary of the method: as §1, with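 “immunoassay. […]” for “immunoassay.”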

[6] = system: Human immunodeficiency virus 1; experiment: Antiviral activity against HIV1 MDR/MM R5 in phytohemagglutininin-activated PBMCs assessed as inhibition of p24 Gag protein expression by MTT assay; type: functional, organism-based
Summary of the method: as §1, with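 “immunoassay. […]” for “immunoassay.”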

[7] = system: Human immunodeficiency virus 2; experiment: Antiviral activity against HIV2 EHO in MT2 cells assessed as inhibition of p24 Gag protein expression by MTT assay; type: functional, organism-based; conditions: Human immunodeficiency virus 2, EHO; summary of the method: as §2
[8] = system: Human immunodeficiency virus 1; experiment: Antiviral activity against atazanavir-resistant HIV1 in MT4 cells assessed as inhibition of p24 Gag protein expression by MTT assay; type: functional, organism-based; conditions: Human immunodeficiency virus 1, MT4
Summary of the method: (§3)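 MT-4 cells (10^5/ml) infected with 100 TCID50s of wild-type or PI-resistant NL4-3 virus and incubated at 37°C with or without graded drug concentrations. On day 7, supernatant p24 Gag was measured by chemiluminescent enzyme immunoassay. […] Assays were run in duplicate or triplicate.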

[9] = system: Human immunodeficiency virus 1; experiment: Antiviral activity against HIV1 MDR/TM X4 in phytohemagglutininin-activated PBMCs assessed as inhibition of p24 Gag protein expression by MTT assay; type: functional, organism-based
Summary of the method: as §1, with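 “immunoassay. […]” for “immunoassay.”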

[10] = system: Human immunodeficiency virus 1; experiment: Antiviral activity against HIV1 MDR/B X4 in phytohemagglutininin-activated PBMCs assessed as inhibition of p24 Gag protein expression by MTT assay; type: functional, organism-based
Summary of the method: as §1, with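 “immunoassay. […]” for “immunoassay.”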

[11] = system: Human immunodeficiency virus 1; experiment: Antiviral activity against HIV1 GRL98065p30 in MT4 cells assessed as inhibition of p24 Gag protein expression by MTT assay; type: functional, organism-based; conditions: Human immunodeficiency virus 1, MT4; summary of the method: as §3
[12] = system: Human immunodeficiency virus 1; experiment: Antiviral activity against HIV1 GRL98065p40 in MT4 cells assessed as inhibition of p24 Gag protein expression by MTT assay; type: functional, organism-based; conditions: Human immunodeficiency virus 1, MT4; summary of the method: as §3
[13] = system: Human immunodeficiency virus 1; experiment: Antiviral activity against saquinavir-resistant HIV1 in MT4 cells assessed as inhibition of p24 Gag protein expression by MTT assay; type: functional, organism-based; conditions: Human immunodeficiency virus 1, MT4; summary of the method: as §3
[14] = system: Human immunodeficiency virus 1; experiment: Antiviral activity against HIV1 MDR/G X4 in phytohemagglutininin-activated PBMCs assessed as inhibition of p24 Gag protein expression by MTT assay; type: functional, organism-based; summary of the method: as §1
[15] = system: Human immunodeficiency virus 1; experiment: Antiviral activity against HIV1 97ZA003 R5 subtype C in phytohemagglutininin-activated PBMCs assessed as inhibition of p24 Gag protein expression by MTT assay; type: functional, organism-based
Summary of the method: as §1, with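 “immunoassay. […]” for “immunoassay.”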

[16] = system: Human immunodeficiency virus 1; experiment: Antiviral activity against idinavir-resistant HIV1 in MT4 cells assessed as inhibition of p24 Gag protein expression by MTT assay; type: functional, organism-based; conditions: Human immunodeficiency virus 1, MT4; summary of the method: as §3
[17] = system: Human immunodeficiency virus 1; experiment: Antiviral activity against HIV1 92TH019 R5 subtype E in phytohemagglutininin-activated PBMCs assessed as inhibition of p24 Gag protein expression by MTT assay; type: functional, organism-based
Summary of the method: as §1, with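 “immunoassay. […]” for “immunoassay.”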

[18] = system: Human immunodeficiency virus 1; experiment: Antiviral activity against nelfinavir-resistant HIV1 in MT4 cells assessed as inhibition of p24 Gag protein expression by MTT assay; type: functional, organism-based; conditions: Human immunodeficiency virus 1, MT4; summary of the method: as §3
[19] = system: Human immunodeficiency virus 1; experiment: Antiviral activity against HIV1 92UG037 subtype A R5 in phytohemagglutininin-activated PBMCs assessed as inhibition of p24 Gag protein expression by MTT assay; type: functional, organism-based
Summary of the method: as §1, with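 “immunoassay. […]” for “immunoassay.”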

[20] = system: Human immunodeficiency virus 2; experiment: Antiviral activity against HIV2 ROD in MT2 cells assessed as inhibition of p24 Gag protein expression by MTT assay; type: functional, organism-based; conditions: Human immunodeficiency virus 2, ROD; summary of the method: as §2
[21] = system: Human immunodeficiency virus 1; experiment: Antiviral activity against HIV1 GRL98065p20 in MT4 cells assessed as inhibition of p24 Gag protein expression by MTT assay; type: functional, organism-based; conditions: Human immunodeficiency virus 1, MT4; summary of the method: as §3
[22] = system: Human immunodeficiency virus 1; experiment: Antiviral activity against lopinavir-resistant HIV1 in MT4 cells assessed as inhibition of p24 Gag protein expression by MTT assay; type: functional, organism-based; conditions: Human immunodeficiency virus 1, MT4; summary of the method: as §3
[23] = system: Human immunodeficiency virus 1; experiment: Antiviral activity against wild type HIV1 ERS104prc X4 in phytohemagglutininin-activated PBMCs assessed as inhibition of p24 Gag protein expression by MTT assay; type: functional, organism-based; summary of the method: as §1
[24] = system: Human immunodeficiency virus 1; experiment: Antiviral activity against amprenavir-resistant HIV1 in MT4 cells assessed as inhibition of p24 Gag protein expression by MTT assay; type: functional, organism-based; conditions: Human immunodeficiency virus 1, MT4; summary of the method: as §3
[25] = system: Human immunodeficiency virus 1; experiment: Antiviral activity against HIV1 MDR/JSL R5 in phytohemagglutininin-activated PBMCs assessed as inhibition of p24 Gag protein expression by MTT assay; type: functional, organism-based
Summary of the method: as §1, with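 “immunoassay. […]” for “immunoassay.”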

[26] = system: Human immunodeficiency virus 1; experiment: Antiviral activity against ritonavir-resistant HIV1 in MT4 cells assessed as inhibition of p24 Gag protein expression by MTT assay; type: functional, organism-based; conditions: Human immunodeficiency virus 1, MT4; summary of the method: as §3
[27] = system: Human immunodeficiency virus 1; experiment: Antiviral activity against HIV1 NL4-3 in MT4 cells by MTT assay; type: functional, organism-based; conditions: Human immunodeficiency virus 1, NL4-3, MT4

Structure (SMILES) | EC50 [1] | EC50 [2] | EC50 [3] | CC50 [4] | EC50 [5] | EC50 [6] | EC50 [7] | EC50 [8] | EC50 [9] | EC50 [10] | EC50 [11] | EC50 [12] | EC50 [13] | EC50 [15] | EC50 [17] | EC50 [19] | EC50 [20] | EC50 [21] | EC50 [23] | EC50 [27] | also measured
CC(C)(C)NC(=O)[C@@H]1CN(Cc2cccnc2)CCN1C[C@@H](O)C[C@@H](Cc1ccccc1)C(=O)N[C@H]1c2ccccc2C[C@H]1O | 22 nM | 48 nM | > 1000 nM | 69800 nM | 44 nM | > 1000 nM | 24 nM | 388 nM | > 1000 nM | > 1000 nM | 59 nM | 280 nM | > 1000 nM | 37 nM | 21 nM | 34 nM | 54 nM | 40 nM | 24 nM | – | EC50 [14]: 640 nM; EC50 [16]: > 1000 nM; EC50 [18]: 270 nM; EC50 [22]: > 1000 nM; EC50 [24]: 200 nM; EC50 [25]: > 1000 nM; EC50 [26]: 250 nM
Cc1c(O)cccc1C(=O)N[C@@H](CSc1ccccc1)[C@H](O)CN1C[C@H]2CCCC[C@H]2C[C@H]1C(=O)NC(C)(C)C | 18 nM | 32 nM | – | 8100 nM | 43 nM | – | 30 nM | – | – | – | 270 nM | – | – | 37 nM | 29 nM | 56 nM | 240 nM | 80 nM | – | 33 nM | –
COC(=O)N[C@H](C(=O)N[C@@H](Cc1ccccc1)[C@@H](O)CN(Cc1ccc(-c2ccccn2)cc1)NC(=O)[C@@H](NC(=O)OC)C(C)(C)C)C(C)(C)C [ATAZANAVIR] | 1.3 nM | 4.8 nM | 21 nM | 27600 nM | 6 nM | 45 nM | 5 nM | 330 nM | 38 nM | 250 nM | 8 nM | 11 nM | 326 nM | 3.4 nM | 2.7 nM | 2.5 nM | 13 nM | 6 nM | 3.8 nM | 4.2 nM | EC50 [14]: 32 nM; EC50 [16]: 60 nM; EC50 [18]: 21 nM; EC50 [22]: 40 nM; EC50 [24]: 3 nM; EC50 [25]: 540 nM; EC50 [26]: 18 nM
Cc1cccc(C)c1OCC(=O)N[C@@H](Cc1ccccc1)[C@@H](O)C[C@H](Cc1ccccc1)NC(=O)[C@H](C(C)C)N1CCCNC1=O [LOPINAVIR] | 5.3 nM | 7 nM | – | > 100000 nM | 7 nM | – | 2.6 nM | – | – | – | 60 nM | – | – | 7.3 nM | 3.3 nM | – | 4.9 nM | 34 nM | 7 nM | – | –
CC(C)c1nc(CN(C)C(=O)N[C@H](C(=O)N[C@@H](Cc2ccccc2)C[C@H](O)[C@H](Cc2ccccc2)NC(=O)OCc2cncs2)C(C)C)cs1 [RITONAVIR] | – | 54 nM | – | – | 71 nM | – | 210 nM | – | – | – | 300 nM | – | – | 39 nM | 30 nM | 41 nM | 260 nM | 130 nM | – | 33 nM | –
